Measurements from PubChem BioAssay AID504382 (The Scripps Research Institute Molecular Screening Center, 2011).
Out of some 2,500 compounds screened, about 460 (18%) were called active. Not all results are given here. Values without a mark were called inactive.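 The calls were made as follows: active = mean activation above a cutoff of low control average plus 3 SD from the earlier screen (cut at about 12% in these data); inactive = the rest.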

Experiment: IANBD-channel fluorescence artefacts in buffer – biochemical, artefact control for cardiac RTF calcium sensitizer project, confirmation (AID 504382)
Details: IANBD fluorescence interference counterscreen, EC20 Ca2+, at 7.2 µM, stronger effect = higher value, scaled: EC20 calcium 0, EC100 calcium 100
Outline: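 Medium: MOPS/KCl/MgCl2/EGTA/NTA/DTT buffer, pH 7.2 | Reagent: EC20 calcium, 0.472 mM | Compound dosing: 7.2 µM single dose | Times: 15 min compound exposure at 25 °C | Signal: Fluorescence, 480/540 nm | Measure: Interference relative to controls | Repeats: Triplicate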
Work on `COC(=O)C/C(O)=C(/N=Nc1cccc(C(F)(F)F)c1)C(=O)OC` yielded a fluorescence artifact activation of 0.94%.
Work on `CCOC(=O)C1=C(C)NC(C)=C(C(=O)OCC)C1c1ccco1` yielded a fluorescence artifact activation of 0.15%.
`Cc1cc(/C=C2\NC(=S)N(C)C2=O)ccc1N1CCCC1` gave a fluorescence artifact activation of 2.17%.
In the case of `O=C1c2cccc3c(O)ccc(c23)C(=O)N1Cc1ccccc1`, the fluorescence artifact activation is reported as 11.9% (active).
`Cc1c(C=O)c2ccccn2c1C(=O)c1cccs1` showed a fluorescence artifact activation of 3.43%.
For `Cc1ccc(N2C(=O)c3cccc4c(N)ccc(c34)C2=O)c2cccnc12`, the fluorescence artifact activation was 0.51%.
Molecule `CCc1ccc(C(=O)NNc2cc(Cl)ccc2Cl)cc1` has a fluorescence artifact activation of 0.03%.
With `Cc1cc(C(=O)COc2cccc3cccnc23)c(C)n1C` the fluorescence artifact activation was 21.4% (active).
`O=C(O)c1cccc(-c2ccc(/C=N/Nc3ccc([N+](=O)[O-])cc3)o2)c1` gave a fluorescence artifact activation of 1.4%.
`COC(=O)C1=C(C(=O)c2ccc(C)cc2)C(c2ccc(OC)c(OC)c2)n2nnnc2N1` (configuration not stated) gave a fluorescence artifact activation of 0%.
`CCOc1ccc(C(=O)NC2CCN(C(=O)Nc3ccccc3OC)CC2)cc1` gave a fluorescence artifact activation of -0.03%.
`CCOC(=O)c1cc2c(s1)-c1ccccc1CC2` showed a fluorescence artifact activation of 0.55%.
For `O=C(Nc1nccs1)C1CCN(S(=O)(=O)c2ccccc2)CC1`, the fluorescence artifact activation was 461% (active).
For `COc1ccc(C2c3ccc(O)cc3Oc3ncn(CCN4CCOCC4)c(=N)c32)cc1OC` (configuration not stated), the fluorescence artifact activation was 5.12%.
Work on `O=C(COC(=O)c1cc(-c2cccc3ccccc23)nc2ccccc12)NC1CCS(=O)(=O)C1` (configuration not stated) yielded a fluorescence artifact activation of 0.37%.
In the case of `CCN(CC)c1ccc(/C=C2\SC(N)=NC2=O)cc1`, the fluorescence artifact activation is reported as 18.7% (active).
For `O=C(NCc1ccccc1Cl)c1ccc2nc[nH]c2c1`, the fluorescence artifact activation was -0.08%.
With `Cc1ccc(N2C(=O)[C@@H]3[C@H](C2=O)C2CCCN2[C@@H]3C(=O)c2ccccc2)cc1` (some centres not stated) the fluorescence artifact activation was 65.3% (active).
`CCOc1cccc(NC(=O)/C(C#N)=C\c2cn(CC(=O)O)c3ccccc23)c1` showed a fluorescence artifact activation of 0.19%.
`CCC(=O)N1CCC2(CC1)Oc1ccc(Cl)cc1C(=O)C21CC(c2cccnc2)=NO1` (configuration not stated) gave a fluorescence artifact activation of 5.01%.
Molecule `CCn1c(O)c(/C=N/N=C/c2ccc(OC)cc2)c2cc(C3=NNC(=O)CC3)ccc21` has a fluorescence artifact activation of 5.84%.
`Cc1ccc(NC(=O)COC(=O)/C=C/c2c(C)nn(-c3ccc(F)cc3)c2Cl)cc1F` showed a fluorescence artifact activation of 0.01%.
In the case of `CN1CCN(/N=C/c2ccc(OCc3ccccc3)cc2)CC1`, the fluorescence artifact activation is reported as 107% (active).
For `C=CCNC(=S)NNC(=O)c1ccc(OCC(C)C)cc1`, the fluorescence artifact activation was 0.28%.
`COc1cccc(/C=C/C(=C2\C(=O)N(c3ccccc3)N=C2C)c2ccc(Br)cc2)c1OC` gave a fluorescence artifact activation of 0.1%.
`CCCCN(Cc1ccccc1)S(=O)(=O)c1ccc2c(c1)n(C)c(=O)c(=O)n2C` showed a fluorescence artifact activation of 0.08%.
With `CN(C)c1ccc(/C=C/c2nc3ccccc3c(=O)n2CCO)cc1` the fluorescence artifact activation was 127% (active).
Molecule `Cc1cc(/C=C2\SC(=S)N(Cc3ccco3)C2=O)c(C)n1-c1ccccc1` has a fluorescence artifact activation of 3.1%.
`Cn1c(-c2ccc(C=O)s2)nc2c3ccccc3c3ccccc3c21` showed a fluorescence artifact activation of 5.75%.
In the case of `O=C(Cc1ccccc1Cl)Nc1cccnc1`, the fluorescence artifact activation is reported as 1.8%.
In the case of `O=c1cc(-c2ccccc2)oc2ccc(Br)cc12`, the fluorescence artifact activation is reported as 0.06%.
`O=C(Cn1c2[n+](c3ccc(C(F)(F)F)cc31)CCCCC2)Nc1ccccc1` showed a fluorescence artifact activation of 0.33%.
Molecule `CCN1C(=S)SC(=O)C1=C1C=C(C)N(Cc2ccco2)C(C)=C1` has a fluorescence artifact activation of 0.18%.
`C/C(=N/NC(=O)CNC(=O)Cc1ccccc1)c1ccco1` gave a fluorescence artifact activation of 0%.
With `C(=Cc1c[nH]c2ccccc12)c1nccc2ccccc12` the fluorescence artifact activation was 1.55%.
For `COC(=O)N1c2ccccc2CCc2ccccc21`, the fluorescence artifact activation was 1.49%.
`O=C(O)C1CCC(CNCc2ccccc2Cl)CC1` (configuration not stated) showed a fluorescence artifact activation of 0.76%.
In the case of `Nc1c(C(=O)C2CC2)sc2nc(-c3ccccc3)cc(C(F)(F)F)c12`, the fluorescence artifact activation is reported as 8.48%.
With `O=C(C1=NN(c2ccccc2)C2C(=O)N(c3ccccc3Cl)C(=O)C12)c1ccccc1` (configuration not stated) the fluorescence artifact activation was 1.06%.
`Fc1ccc(C2=CC(c3ccc(Br)o3)n3ncnc3N2)cc1` (configuration not stated) showed a fluorescence artifact activation of 0.34%.
In the case of `O=S(=O)(c1ccc(F)cc1)N1CN(Cc2ccco2)c2nc3ccccc3nc21`, the fluorescence artifact activation is reported as 8.07%.
Work on `COC(=O)c1ccc(NC(=O)c2snnc2-c2ccccc2)cc1` yielded a fluorescence artifact activation of 1.82%.
Work on `Brc1ccc(C2=CC(c3cccs3)n3ncnc3N2)cc1` (configuration not stated) yielded a fluorescence artifact activation of 0.13%.
With `C/C(=N\NC(=O)c1ccccc1)c1ccc(NC(=O)c2cccs2)cc1` the fluorescence artifact activation was 0.85%.
Work on `Cc1ccc2[nH]cc(/C=C/c3cc[n+](C)cc3)c2c1` yielded a fluorescence artifact activation of -0.07%.
Molecule `Cc1n[nH]c(C)c1N1C(=O)c2cccc3c(N4CCCCCC4)ccc(c23)C1=O` has a fluorescence artifact activation of 0.08%.
With `O=C1c2cccc3c([N+](=O)[O-])ccc(c23)C(=O)N1Cc1cccnc1` the fluorescence artifact activation was 0.04%.
In the case of `O=C(NC1CC1)c1cccc2c1C(=O)c1ccc(N3CCC(Cc4ccccc4)CC3)cc1S2(=O)=O`, the fluorescence artifact activation is reported as -0.05%.
In the case of `CCOC(=O)c1cnc2c(C)c(Cl)ccc2c1N1CCOCC1`, the fluorescence artifact activation is reported as 28.3% (active).
Molecule `O=C(CN1C(=O)c2ccccc2C1=O)NCc1ccc(N2CCOCC2)cc1` has a fluorescence artifact activation of 1.1%.
`O=C1c2ccccc2-c2onc3ccc(N4CCCC4)c1c23` gave a fluorescence artifact activation of 0.15%.
In the case of `CN(C)CCN(C)Cc1c2ccccc2c(CN(C)CCN(C)C)c2ccccc12`, the fluorescence artifact activation is reported as 8.32%.
For `O=C(Nc1ccc(Cl)cn1)C1CCN(S(=O)(=O)c2cccs2)CC1`, the fluorescence artifact activation was 74.6% (active).
With `CSC(=NCc1ccco1)NC#N` the fluorescence artifact activation was 0.12%.
With `COc1cccc(C2C=C(c3ccc(Br)s3)Nc3ncnn32)c1OC` (configuration not stated) the fluorescence artifact activation was -0.01%.
Work on `CCOC(=O)c1c(NC(=S)N2CCN(C)CC2)sc2c1CCN(C(=O)OCC)C2` yielded a fluorescence artifact activation of 1.28%.
`Cc1ccccc1C1CC(=O)Oc2cc(O)ccc21` (configuration not stated) gave a fluorescence artifact activation of 0.19%.
`CCOC(=O)c1c(NC(=O)COC(=O)Cc2ccccc2[N+](=O)[O-])sc(C(=O)N(C)C)c1C` showed a fluorescence artifact activation of -0.03%.
In the case of `Cc1ccc(C(=O)NCC(=O)OCC(=O)N(CC(C)C)c2c(N)n(Cc3ccccc3)c(=O)[nH]c2=O)cc1`, the fluorescence artifact activation is reported as 0.05%.
With `CN1C(=O)/C(=C\C=C2/CCCN2C)N(C)C1=S` the fluorescence artifact activation was 56.9% (active).
With `O=C(/C=C/c1cccc(F)c1)Nc1cc(S(=O)(=O)N2CCOCC2)ccc1N1CCCC1` the fluorescence artifact activation was 0.02%.
`O=C(c1ccccc1)N1CCN(CC#CC2(O)CCCCC2)CC1` gave a fluorescence artifact activation of -0.05%.
Work on `CCOC(=O)C1=C(COC(=O)c2ccc3ccccc3c2O)NC(=O)NC1C` (configuration not stated) yielded a fluorescence artifact activation of 0.49%.
With `COc1cc2cc(CN(Cc3cccnc3)C(=O)NCc3ccccc3)c(=O)[nH]c2cc1OC` the fluorescence artifact activation was 116% (active).
For `Cc1cc(C)n(-c2ccc(C(=O)O)cc2)n1`, the fluorescence artifact activation was 0.39%.
With `Cc1ccccc1Cn1cccc1/C=C1/C(=N)N2C=CSC2=NC1=O` the fluorescence artifact activation was 0.51%.
`C[C@H]1CN([C@@H](C)CO)C(=O)c2cccc(NC(=O)c3nc4ccccc4s3)c2O[C@H]1CN(C)C(=O)Nc1ccc(F)cc1` showed a fluorescence artifact activation of 0.31%.
With `Cc1cccc(C)c1OCC(C)N` (configuration not stated) the fluorescence artifact activation was 4.83%.
With `CC1(C)CC(=O)C=C(NCc2ccc(Cl)c(Cl)c2)C1` the fluorescence artifact activation was -0.02%.
With `O=C(COC(=O)c1ccc(S(=O)(=O)N2CCCC2)cc1)NCc1ccco1` the fluorescence artifact activation was 0.32%.
With `CCCN1C(=O)/C(=C\C=C2\N(CC)c3ccccc3C2(C)C)SC1=S` the fluorescence artifact activation was 0.28%.
In the case of `CCN(CC)c1ccc2c(c1)OC(N)=C(C#N)C2c1cccnc1` (configuration not stated), the fluorescence artifact activation is reported as 2.43%.
In the case of `COc1ccc(CC/C(C)=N\NC(N)=O)cc1`, the fluorescence artifact activation is reported as 1.07%.
`COc1ccc(/C=C2\SC(c3ccc(C)cc3)=NC2=O)cc1OC` showed a fluorescence artifact activation of 0.1%.
In the case of `O/C=c1\ccc2cccc3nc(C(F)(F)F)nc1c23`, the fluorescence artifact activation is reported as 1630% (active).
`O=C1NCCCCC1NS(=O)(=O)c1cccc(C(F)(F)F)c1` (configuration not stated) gave a fluorescence artifact activation of 0.33%.
For `COc1ccccc1-c1sc2ccccc2c1-c1ccc(Br)nc1`, the fluorescence artifact activation was 0.93%.
For `CC(C)CNC(=S)NC(=O)c1ccccc1Cl`, the fluorescence artifact activation was 32.2% (active).
With `CS(=O)(=O)Nc1nc2n(n1)C(c1ccccc1)C=C(c1ccc(Br)cc1)N2` (configuration not stated) the fluorescence artifact activation was 13% (active).
For `CC(=O)c1ccc(C(=O)Nc2sc3c(c2C(N)=O)CCN(Cc2ccccc2)C3)cc1`, the fluorescence artifact activation was -0.06%.
In the case of `Cc1nnc(N/N=C/c2ccc(O)c([N+](=O)[O-])c2)[nH]c1=O`, the fluorescence artifact activation is reported as 8.03%.
With `CC(C)(C)NC(=O)NC(=O)Cn1ccsc1=N` the fluorescence artifact activation was 40% (active).
Work on `O=C(NCCOc1ccccc1Cl)C(=O)Nc1ccccc1` yielded a fluorescence artifact activation of 0.07%.
`CC(NC(=O)CN1CCC(C(N)=O)CC1)c1ccccc1` (configuration not stated) showed a fluorescence artifact activation of -0.04%.
In the case of `CCCNC(=O)C12CCC(C)(C(=O)C1Br)C2(C)C` (configuration not stated), the fluorescence artifact activation is reported as 0.01%.
`CN1CCc2c(sc3c2C(=O)NC(c2ccco2)N3)C1` (configuration not stated) showed a fluorescence artifact activation of 0.18%.
In the case of `CCOc1ccc(-c2nc3scc(-c4cccs4)c3c(=O)[nH]2)cc1`, the fluorescence artifact activation is reported as 15.2% (active).
For `COc1ccc(C2=NN(C(=O)CSc3ncccn3)C(c3ccc(C)cc3)C2)cc1` (configuration not stated), the fluorescence artifact activation was 202% (active).
`CC1(C(=O)Nc2nnc(SCc3ccccc3)s2)Cc2ccccc2C(=O)O1` (configuration not stated) gave a fluorescence artifact activation of 4.5%.
`c1ccc(Nc2nc3ccccc3n3cnnc23)cc1` gave a fluorescence artifact activation of 0.03%.
`COCCCN1C(=O)/C(=C/c2ccc(CNS(=O)(=O)c3ccccc3)o2)C(C(=O)OC)=C1C` gave a fluorescence artifact activation of 0.04%.
`CCCNC(=O)c1ccc(N2CCC3(CC2)CC(c2cccc(Br)c2)=NO3)c(NC(=O)c2cccc(C)c2)c1` showed a fluorescence artifact activation of 3.63%.
In the case of `CCCNC(=O)Cn1c(=O)/c(=C/c2ccc(-c3ccc([N+](=O)[O-])cc3)o2)s/c1=C\C(=O)C(C)(C)C`, the fluorescence artifact activation is reported as 10.3%.
`CCN(CC)C(=S)SCC(=O)c1c(C)[nH]c2ccccc12` gave a fluorescence artifact activation of 7.38%.
For `O=C1c2cccc3c(N4CCCCC4)ccc(c23)C(=O)N1CCO`, the fluorescence artifact activation was 42.3% (active).
With `Cc1ccc2c(C(=O)CN3CCC(C(N)=O)CC3)c(C)[nH]c2c1` the fluorescence artifact activation was 9.54%.
Work on `CN1CC=C2C(C#N)=C(N)C(C#N)(C#N)[C@H](c3cccc(Cl)c3)C2C1` (some centres not stated) yielded a fluorescence artifact activation of 10.2%.
